PRMT1 FP inh – blocks human protein arginine methyltransferase 1; actives 1.3% (n = 370,000); recombinant PRMT1, activity-based probe fluorescence polarization; inhibition, % at 2.79 µM; Q99873;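 active = inhibition above about 21% made by adding two undisclosed values, limit read from the data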
LEDGF integ inh – blocks HIV-1 LEDGF/p75-dependent DNA integration; actives 0.64% (n = 370,000); inhibition, % at 3.7 µM; TR-FRET IN-LEDGF/p75 DNA integration, Eu/Cy5;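 active = inhibition above the screen-wide mean plus 3 SD, cut at about 13% in these data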;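 also: signal is the Cy5 over europium emission ratio at 671 and 618 nm; 0% = plate median of compound wells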
UHRF1 binding – UHRF1 methyl-DNA binding inhibition. Q96T88. UHRF1 binding to methylated oligo, TR-FRET. inhibition, % at 4.4 µM. actives 0.75% (n = 370,000); in the data active = inhibition above about 21%;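 also: UHRF1 SRA domain binding a hemimethylated CpG hairpin DNA probe; 0% = median of test compound wells and 100% = reference inhibitor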
Target sequence (Q96T88 whole entry, looked up, the tested form may be a part): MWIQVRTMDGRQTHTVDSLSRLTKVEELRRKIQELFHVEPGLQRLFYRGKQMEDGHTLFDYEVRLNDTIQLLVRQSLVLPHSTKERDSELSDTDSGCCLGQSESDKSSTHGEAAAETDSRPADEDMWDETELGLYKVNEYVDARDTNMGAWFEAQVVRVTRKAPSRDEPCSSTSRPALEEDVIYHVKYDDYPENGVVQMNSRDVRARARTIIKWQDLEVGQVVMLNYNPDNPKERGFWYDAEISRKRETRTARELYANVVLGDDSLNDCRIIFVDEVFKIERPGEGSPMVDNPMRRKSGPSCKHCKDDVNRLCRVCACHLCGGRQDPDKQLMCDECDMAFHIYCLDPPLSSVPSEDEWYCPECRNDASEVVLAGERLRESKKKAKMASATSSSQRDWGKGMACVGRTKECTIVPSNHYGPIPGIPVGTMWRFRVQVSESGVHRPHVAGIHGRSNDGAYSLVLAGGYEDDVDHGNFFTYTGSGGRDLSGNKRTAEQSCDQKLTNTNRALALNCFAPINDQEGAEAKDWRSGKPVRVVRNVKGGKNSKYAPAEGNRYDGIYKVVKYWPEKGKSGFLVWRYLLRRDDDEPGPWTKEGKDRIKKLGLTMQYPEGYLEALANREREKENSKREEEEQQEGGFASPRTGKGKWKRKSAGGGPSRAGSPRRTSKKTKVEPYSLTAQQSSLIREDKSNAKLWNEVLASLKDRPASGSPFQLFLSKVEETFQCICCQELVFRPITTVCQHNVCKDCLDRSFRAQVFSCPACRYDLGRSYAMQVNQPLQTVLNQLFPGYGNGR
RBBP9 inh – inhibitors of human serine hydrolase RBBP9; O75884; recombinant RBBP9, FP-Rh probe fluorescence polarization; inhibition, % at 7.94 µM; actives 0.2% (n = 220,000); AID 1515;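 active = inhibition above the campaign mean of all tested compounds plus 3 SD, cut at about 14% in these data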;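 also: plate controls were DMSO wells with RBBP9 for no effect and wells lacking RBBP9 protein for full effect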
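Test system: recombinant human RBBP9. Quantity: 2.5 µM RBBP9 dispensing solution, before mixing. Detection: FP readout at 525/598 nm. Reagent: Serine-hydrolase probe FP-Rh, 375 nM pre-mixing. Measure: % inhibition. Control set: DMSO-treated enzyme wells and wells lacking RBBP9. Buffer or medium: Tris-NaCl-Pluronic buffer, pH 8.0. Times: preincubation 30 min plus labeling 45 min at 25 °C.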
MBD2 inh – MBD2-methylated oligo binding inhibition. TR-FRET, MBD2 binding to methylated oligonucleotide. Q9UBB5. AID 686964. actives 0.31% (n = 370,000). inhibition, % at 4.4 µM; in the data active = inhibition above about 13%
ABHD5-PLIN5 inh – ABHD5-PLIN5 protein interaction inhibition; Split G. princeps luciferase complementation, luminescence, 4 h; inhibition, % at 4 µM; Q00G26+Q8WTS1; actives 0.78% (n = 360,000); AID 602281;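 active = inhibition above the mean inhibition across every tested compound plus 3 SD, cut at about 22% in these data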;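 also: 0% = DMSO only wells and the 100% control is not disclosed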
* hit, by the source's call; . = no result shown. Sampled rows, rich in hits. Any-hit rate of the full collection: about 3.1%.

SMILES	PRMT1 FP inh	LEDGF integ inh	UHRF1 binding	RBBP9 inh	MBD2 inh	ABHD5-PLIN5 inh
O=C(Cn1c(=O)n(Cc2ccco2)c(=O)c2c3c(sc21)CCCCC3)c1ccccc1	.	.	.	-16	.	51*
CCOC(=O)N1CCN(C(=O)CCNS(=O)(=O)c2ccccc2)CC1	-3	0	22*	.	1	-4
CCCC1CCC2(CC1)CCC2OC(=S)NCc1cccc(F)c1 (configuration not stated)	0	4	0	.	0	.
Nc1[nH]c(C(=O)c2ccccc2)c(-c2ccc(O)cc2)c1C(=O)NCCc1c[nH]c2ccccc12	1	-3	-1	.	0	.
CC(=O)O[C@@H]1C=C[C@@H](C#Cc2ccc(C(C)(C)C)cc2)O[C@@H]1COC(=O)Nc1ccccc1	7	12	6	.	1	.
O=C1NC(=O)C2(CCCc3ccc(N(CCO)CCO)cc32)N1 (configuration not stated)	3	-6	1	.	3	.
CCC(=O)N(Cc1cc(=O)[nH]c2ccccc12)c1ccccc1C	1	0	38*	-12	2	4
O=C1/C(=C/c2cccc(F)c2)CSc2sccc21	-2	1	0	-9	4	-10
N#Cc1ccsc1NC(=O)COC(=O)CCCSc1nc2ccccc2s1	5	1	75*	-16	8	0
C=CC[C@@H](CC(=O)N[C@H](CO)Cc1ccccc1)C(=O)N[C@H](COC(=O)[C@@H](CC=C)CC(=O)OC(C)(C)C)Cc1c[nH]c2ccccc12	2	0	26*	.	1	11
Cc1ccc(N=Cc2ccc(O)cc2O)cc1F	4	37*	-2	-10	-9	5
O=C(NC1CCCCCCC1)c1ccc(F)cc1	-5	4	4	.	-2	-3
Fc1cccc(Cc2c(-c3cccc(Cl)c3)nc3c4ccccc4ccn23)c1	-1	-2	6	.	0	-6
CCCCOc1ccc(C(=O)NC2CCCCN(C)C2=O)cc1 (configuration not stated)	-5	0	-1	.	0	.
CC(C)C[C@H]1COc2cccc(F)c2S(=O)(=O)N1Cc1cn(CCC2OCCO2)nn1	2	0	0	.	1	.
COc1ccc(Cc2nnc(SCC(=O)NC3CCCC3)o2)cc1	0	1	45*	-4	1	4
NC(=O)c1ncn([C@@H]2O[C@H](CNCc3cccc4c3sc3ccccc34)[C@@H](O)[C@H]2O)n1	0	-2	22*	.	9	-1
Cc1cc(C)c2cc(CN(Cc3ccco3)C(=S)NCC3CCCO3)c(=O)[nH]c2c1 (configuration not stated)	11	-1	45*	-6	4	7
CC(C)C[C@@H]1COc2cccc(N3CCCC3)c2S(=O)(=O)N1	1	0	0	.	-3	.
O=C(CCNC(=O)c1ccc(Br)cc1)NCCCN1CCOCC1	6	-2	23*	.	6	-2
Cc1ccc(N2CC(=O)Nc3c(sc4nc(C)cc(C)c34)C2=O)cc1	-1	3	25*	8	6	-1
Cc1cc(-c2ccccc2)nc2oc3c(c12)NC(=O)CN(c1ccccc1)C3=O	1	-6	-2	-8	2	7
COc1ccc(C(=O)N/C(=C/c2ccco2)C(=O)NCc2ccco2)cc1	25*	9	3	.	-1	10
CC(C)C[C@H](NC(=O)N1CCOCC1)C(=O)N1CCC[C@H]1C(=O)NCc1ccccc1	4	2	4	.	4	.
COCc1c(C(N)=O)nnn1-c1nonc1N	-1	4	32*	1	1	-6
SMILES	PRMT1 FP inh	LEDGF integ inh	UHRF1 binding	RBBP9 inh	MBD2 inh	ABHD5-PLIN5 inh
N#C/C(=C\C=C\c1ccccc1[N+](=O)[O-])C(=O)NC1CCCCC1	.	.	.	3	.	5
Cc1ccc(/C=N/NC(=O)c2nnn(-c3nonc3N)c2CN(C)C)o1	2	-3	0	.	3	-3
N[C@@H](C(=O)N[C@@H]1C(=O)N2C(C(=O)O)=C(Cl)CS[C@H]12)c1ccccc1	46*	7	2	-3	-2	-21
COC(=O)c1ccc(/C=C/c2c(-c3ccsc3)sc3ccccc23)cc1	1	2	23*	.	-1	-9
Nc1ccccc1Sc1nc2ccccc2[nH]1	52*	5	-1	5	4	-8
CCOc1ccc(NC(=O)CSc2nccn(-c3ccc4c(c3)OCCO4)c2=O)cc1	22*	1	0	.	-7	-9
CCOC(=O)CCSCC(=O)Nc1nnc(C)s1	-4	2	-2	8	-2	-1
Cc1ccc(C(=O)Nc2ccc(O)c(C(=O)O)c2)o1	1	1	44*	3	4	3
N/C(Cc1nc2ccccc2s1)=N\O	0	1	-2	-5	0	-4
CCCN(C(=O)CSc1nnnn1C)C1CCS(=O)(=O)C1 (configuration not stated)	-2	3	22*	-3	3	-1
Cn1c(-c2ccccc2)cccc1=O	1	-1	0	1	3	4
CCCCNS(=O)(=O)/C=C/c1ccc(F)cc1CNC(=O)OC(C)(C)C	-2	1	-2	.	2	.
COc1ccccc1Cc1c(-c2ccc(OC)c(OC)c2)nc2ccc(Br)cn12	2	-2	5	.	-3	5
CCCC(=O)c1ccc2c(c1)OCCO2	-1	2	-1	3	3	8
Cc1sc(NC(=O)C2=COCCO2)nc1-c1ccc(Br)cc1	-1	1	30*	.	-6	-14
CCN1/C(=C/c2ccc3cc(C)ccc3[n+]2CC)Sc2ccccc21	-14	1	-42	-3	-1	23*
COC(=O)[C@@H]1OC(=O)[C@H]2O[C@@]23[C@@]1(C)CC[C@@H]1[C@@]2(C)C=CC(=O)OC(C)(C)[C@@H]2CC(=O)[C@]13C	-1	-1	-2	.	1	2
Fc1ccccc1/C=N/n1cc(-c2ccccc2)[nH]c1=S	24*	-2	-2	-11	-4	-5
Cc1cc(Nc2cccc(Cl)c2)nc(NCc2ccccc2)n1	-1	3	-2	-5	2	22*
O=C(COC(=O)c1cc2ccccc2cc1O)Nc1ccccc1F	9	1	4	.	8	-16
COc1cc(/C=C/C(=O)c2ccc(NS(=O)(=O)c3ccc(C)cc3)cc2)ccc1OC(F)F	-1	-3	1	-16	5	22*
COC(=O)C1=C(C)N(c2ccccc2)C(=S)NC1c1ccccc1C(F)(F)F (configuration not stated)	2	-6	44*	-2	-2	-1
O=C(N/N=C\C=C\c1ccc2c(c1)OCO2)c1ccc(F)cc1	2	-4	0	3	-2	-1
CCN(C(=O)CSc1nnc(-c2cccnc2)n1Cc1ccco1)c1ccccc1C	3	0	-3	.	-5	.
